Assay: Toxicity liver stage against HepG2, at 10uM
Type: cell-based
Parameters: test concentration 10 uM, cell line HepG2-A16-CD81EGFP
Conditions: human, HepG2-A16-CD81EGFP cells; read-out: INHIBITION
Summary of the method: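 Uninfected HepG2-A16-CD81EGFP cells, 3 × 10^3 per well, 1536-well, plated on prespotted compound at 10 μM final, parasite-free screening media added to match infected plates; puromycin 10 μM positive, DMSO 0.5% negative; run in parallel with 48 h PbLuc assay at 37 °C, 5% CO2; viability by CellTiter-Glo luminescence, normalized to controls.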

Row | SMILES | cytotoxicity at 10 µM [%]
1 | COc1ccc(-c2csc(N)c2C#N)cc1OC | -2.46
2 | COc1c(Br)cc(Cl)cc1NCc1c(C)noc1C | 12.8
3 | CCOC(=O)CCCNC(=O)CN1CCN(c2ncccn2)CC1 | -13.3
4 | CN1C[C@@H](O)[C@]2(CCN(C(=O)OCc3ccccc3)C2)S1(=O)=O | -0.53
5 | O=C1CCNc2ccc(F)cc2CN1Cc1ccco1 | -1.36
6 | COC1CN(C(=O)CC(C)C)CCC(=O)N(C)c2ccccc21 (centres undefined) | -2.72
7 | Cn1cccc1C(CNC(=O)COc1ccc(Cl)cc1Cl)N1CCCC1 (centres undefined) | -8.64
8 | CC(=O)NCc1cc(-c2cccs2)n(C2CCCC2)n1 | 3.29
9 | CNC(=O)c1nc2c(s1)CCN(C(=O)c1ccccc1)CC2 | 11.1
10 | CS(=O)(=O)N1CC[C@@H]2O[C@@H](COCC(=O)N3CCCC3)CC[C@@H]21 | -0.879
11 | CC(C)NC(=O)N1CCN(C(=O)c2ccco2)CC2(CC(=O)N(C)C2)C1 (centres undefined) | 6.15
12 | O=C(COc1coc(CN2CCCCCC2)cc1=O)c1ccccc1 | 4.21
13 | Cc1cc(C(=O)N2C[C@@H]3[C@@H](C2)OCC(=O)N3CC2CC2)no1 | -10.4
14 | CCS(=O)(=O)Nc1ccn(Cc2cccc(F)c2)n1 | 6.22
15 | COC(=O)c1ccc(NS(=O)(=O)c2cnc(NC(C)=O)s2)cc1 | 9.35
16 | CSc1cccc(NC(=O)Nc2c(O)oc3ccccc3c2=O)c1 | 4.45
17 | CCCC1c2cccn2CCN1S(=O)(=O)N1CCOCC1 (centres undefined) | 1.26
18 | CN(CC1(C)COC1)C(=O)c1cc(-c2ccnn2C)nc2ccccc12 | 6.57
19 | O=C(c1ccc2[nH]nnc2c1)N1CC[C@H](O)[C@]2(CCCO2)C1 | -2.98
20 | O=C(O)COc1ccc(CN2CCCC(Cc3cccnc3)C2)cc1 (centres undefined) | -4.98
21 | CC(=O)N1CCC(c2cncc(Cl)n2)CC1 | 3.8
22 | CN(C)c1nc(O)cc(C2CCN(C(=O)Cc3ccccn3)C2)n1 (centres undefined) | -0.399

Row | SMILES | cytotoxicity at 10 µM [%]
23 | Cc1cc(Nc2cnccn2)nc(C2CCCN(CCO)C2)n1 (centres undefined) | -5.87
24 | CC(=O)N1CCC(c2ncc3c(n2)CCN(C(=O)c2ccccc2)C3)C1 (centres undefined) | -8.69
25 | NC(=O)C1(CCCc2ccncc2)CCCN1 (centres undefined) | -21.5
26 | C=Cn1cc(CN2CCc3nc(-c4cccnc4)nc(O)c3C2)c(C)n1 | -6.94
27 | O=C(C[S+]([O-])c1ccc(F)c(F)c1)NCc1cc(F)cc(F)c1 (centres undefined) | 5.58
28 | O=C(Cc1cccc(F)c1F)N1CCOC(c2cccc(O)c2)C1 (centres undefined) | 0.0788
29 | Cc1ccc(F)cc1S(=O)(=O)NCc1[nH]ncc1Br | 10.3
30 | COc1cc(NC(=O)N(C)CC2CC2)ncn1 | 7.09
31 | CCOc1ncccc1CNS(=O)(=O)c1ccc2c(c1)CCCC(=O)N2 | 12.1
32 | Cc1cccc(C(=O)N2CCSCC2)c1NC(=O)c1ccsc1 | 3.85
33 | NC(=O)Cn1c(SCc2noc(-c3ccsc3)n2)nnc1C1CC1 | 15.4
34 | CSCCC(NC(N)=O)C(=O)Nc1ccc(-n2cccn2)nc1 (centres undefined) | 4.78
35 | CCS(=O)(=O)c1ccc(N2CCC(NC(=O)C(C)SC)CC2)cc1 (centres undefined) | 7.99
36 | CC(C)COCC(C)NC(=O)NCc1cccc(-n2cncn2)c1 (centres undefined) | -0.662
37 | Cc1ccc(-c2nc(CN3CC(n4nc(C)cc4C)C3)no2)cc1 | -1.64
38 | Cc1nsc(NCCNS(=O)(=O)c2cccc(Cl)c2)n1 | 5.62
39 | CC(=O)NCCNC(=O)CN1CCCC1Cn1nc(C)nc1C (centres undefined) | -1.26
40 | CN(CCc1ccncc1)C(=O)C1CSCN1C(=O)C1CCCC1 (centres undefined) | -7.39
41 | O=C(Nc1ccc(CCN2CCSCC2)cc1)NC1CC1 | -12.1
42 | CS(=O)(=O)CCNCc1ccc(OCc2ccncc2)cc1 | -134
43 | CN(C(=O)C1CCC1)C1CCN(c2ccccc2Cl)C1=O (centres undefined) | -0.949
44 | CCN(Cc1ccoc1)C(=O)NC1CCN(C(=O)OC(C)(C)C)C1 (centres undefined) | 3.65

Row | SMILES | cytotoxicity at 10 µM [%]
45 | CC(C)c1noc(CNc2ccc(OC(F)F)cc2OC(F)F)n1 | 23.6
46 | O=C(NCc1nncn1C1CC1)c1ccc(F)c(COCC2CC2)c1 | 10.2
47 | Cc1ccc(C(=O)NS(C)(=O)=O)cc1S(C)(=O)=O | 4
48 | CCc1nnsc1C(=O)N(C)Cc1ccco1 | -45
49 | CCCOCC(=O)NC1CCc2nc(C)cn2C1 (centres undefined) | -2.88
50 | CC(=O)N1CCC(c2nc3ccc(C)cn3n2)CC1 | 0.819
51 | Cc1nocc1C(=O)N1CCOC2(COCCN(CC3CC3)C2)C1 (centres undefined) | 3.42
52 | Cc1cccc(NC(=O)N2CC(C(=O)NC(C)C)C3(CCOCC3)C2)c1 (centres undefined) | -75
53 | CCN(CCOC)C(=O)c1ccc2c(c1)nc(N1CC[C@H](O)C1)n2C | -2.96
54 | CCC(O)CNc1ccc(-c2nc(CC(C)C)no2)cn1 (centres undefined) | -6.19
55 | Cc1nc(C(C)C)sc1C(=O)N1CCC(N2CCSCC2)CC1 | -3.54
56 | CNc1ncc(C(=O)N[C@H]2CN(CCCSC)C[C@@H]2C2CC2)cn1 | 1.33
57 | CCN(CC)c1ncccc1CNC(=O)c1cc2nc(C)cc(C)n2n1 | 6.43
58 | O=C(O)CC[C@@H]1CN(c2ncccc2F)CC[C@@H]1N1CCOCC1 | -9.11
59 | COc1cc(CN2CC[C@@H](N3CCCCCC3)[C@H](O)C2)cc(Cl)c1OC | -1.47
60 | O=C(CCc1cc(Cl)no1)N1CCCCC1CCN1CCOCC1 (centres undefined) | -9.97
61 | Clc1ccccc1OC1CN(CC2CCOC2)C1 (centres undefined) | -0.745
62 | CCCc1ccc(CN2CCC3(CCC(=O)N(C(C)C(=O)O)C3)CC2)o1 (centres undefined) | -2.69
63 | CCN1CC(C(=O)NCCc2csc(-c3ccncc3)n2)CCC1=O (centres undefined) | -11.3
64 | O=C(NCCC1CN(Cc2c[nH]cn2)CCO1)Nc1ccccc1 (centres undefined) | -1.92
65 | CCC(=O)N1CCC2(CC1)c1nc[nH]c1CCN2S(C)(=O)=O | -11.4
66 | COc1ccccc1C1CNC(=O)c2nc(-c3ncc[nH]3)[nH]c2C1 (centres undefined) | -8.6

Row | SMILES | cytotoxicity at 10 µM [%]
67 | c1ccc(Cc2noc(CN3CCCCC3Cn3cccn3)n2)cc1 (centres undefined) | -0.945
68 | Cc1csc(C2CCCCN2C(=O)c2c[nH]c(C)n2)n1 (centres undefined) | -33.7
69 | Cc1noc(Cl)c1CCC(=O)N1CCN(Cc2ccncc2)CC1 | -14.2
70 | Cc1nc(C)n(CC2CN(Cc3ccc4c(c3)OCCO4)CCO2)n1 (centres undefined) | -3.63
71 | O=C(CCc1ccccc1F)N1CCC(Nc2cccnn2)CC1 | -3.78
72 | c1cnn(CC2CN(Cc3nnc(C4CC4)o3)CCO2)c1 (centres undefined) | -5.09
73 | Cc1noc(C)c1CCC(=O)N1CCCN(C)CC1 | -14.1
74 | Cc1noc(C)c1CCC(=O)N1CCN(Cc2cscn2)CC1 | -6.28
75 | Cc1ccc(CC(=O)N2CCC(Nc3ccc(C)nn3)CC2)cn1 | -4.75
76 | CC(C)c1nccn1C1CCCN(C(=O)c2cn3cccnc3n2)C1 (centres undefined) | -3.63
77 | Cc1cccc(OCCCN2CCC(N(C)Cc3noc(C)n3)C2)c1 (centres undefined) | -2.61
78 | CCN1CCN(CCNC(=O)c2sc(C)nc2C)CC1 | 0.927
79 | COCCc1noc(CN2CCCC2Cn2nc(C)cc2C)n1 (centres undefined) | -1.92
80 | CC(C)c1nc(C2CCCN(C(=O)c3ccc4c(c3)COC4)C2)no1 (centres undefined) | -7
81 | COc1ccc(CC(=O)N2CCCC2Cn2cc(C)cn2)cc1OC (centres undefined) | -17.9
82 | CC(C)c1nccn1C1CCCN(C(=O)c2cccc3[nH]ncc23)C1 (centres undefined) | -0.35
83 | Cc1occc1CN(C)Cc1nc2c(cnn2C)c(=O)[nH]1 | 2.11
84 | CSCCC(=O)NS(=O)(=O)c1ccc2c(c1)OCCO2 | -14.7
85 | O=C(O)C1CCCCN1C(=O)c1cccc(C(F)(F)F)c1 (centres undefined) | -5.95
86 | COc1ccccc1CC(=O)N1CCC(NCc2c[nH]nc2C)CC1 | -13.5
87 | O=C(NCCNc1ncccn1)Nc1cc(C(F)(F)F)c[nH]c1=O | -4.69
88 | Cc1cnn(C2CCCN(C(=O)CCCNc3ncccn3)C2)c1 (centres undefined) | -3.27

Row | SMILES | cytotoxicity at 10 µM [%]
89 | O=C(Cc1ccccc1)N1CCN(Cc2noc(C3CC3)n2)CC1 | 1.15
90 | CCc1cccc(OCC(=O)N2CCCC(n3cncn3)C2)c1 (centres undefined) | -7.62
91 | Cc1cc(C)n(C2CCCN(C(=O)c3cnc4onc(C)c4c3)C2)n1 (centres undefined) | 5.17
92 | Cn1cc(CN(Cc2ccccc2)Cc2ccccn2)cn1 | 19.1
93 | O=C(CN1CCC(c2cc(=O)n3c(n2)CCCCC3)C1)N1CCCCC1 (centres undefined) | -22.8
94 | Fc1ccc(CN2CCC(F)(F)C3(CCN(c4cnccn4)C3)C2)cc1 (centres undefined) | 8.62
95 | CNC(=O)CNCc1c[nH]nc1-c1cc2ccccc2o1 | 6.7
96 | Cn1cccc1C(=O)N1CCO[C@H]2[C@H](OCc3cccnc3)CC[C@@H]21 | 7.2
97 | Cn1cccc1C(=O)N1CC[C@@H]2[C@@H]1CC(=O)N2CCN1CCOCC1 | -7.41
98 | CN1CC(=O)N(c2ccsc2)CC12CCN(C(=O)Nc1ccccc1)C2 (centres undefined) | -78.7
99 | CC(C)N1CCO[C@H]2CN(C(=O)c3ccncc3F)C[C@H]21 | -146
100 | NC(=O)COc1ccc(CNCc2cc(F)ccc2F)cc1 | 18.5
101 | c1ccc(OCC2C[C@@H]3[C@@H](C2)OCCN3CC2CCOCC2)nc1 (some centres undefined) | 2.75
102 | CN(C)[C@@H]1CCN(CC2CC2)[C@H]1Cc1cnn(C)c1 | -76.9
103 | CC(C)(C)n1cc(CNC2CCN(C(=O)c3ccoc3)CC2)cn1 | 6.35
104 | COCCN1CC[C@H]2OCC[C@@H](C(=O)N3CCCO3)[C@H]2C1 | 4.55
105 | CN(C)C(=O)[C@H]1C[C@H]2OCC[C@H]2N(CCOc2ccc(Cl)cc2)C1 | -115
106 | O=S(=O)(N[C@@H]1CCO[C@]2(CCN(CC3CCOCC3)C2)C1)C1CC1 | -142
107 | CN1CC(=O)N(c2cccc(F)c2)CC12CCN(Cc1cccnc1)C2 (centres undefined) | 9.69
108 | O=C(Nc1ccc(F)cc1)N1C[C@@H]2C[C@H](C(=O)N3CCOCC3)[C@H](C1)O2 | 3.41
109 | COCCN1C(=O)[C@@H]2CC[C@H]1CN(S(=O)(=O)c1ccc(OC)cc1)C2 | 6.35
